Consider seven compounds from paper PMC8851646 (ACS Omega, 2022).

Structures are written as SMILES. pIC50: −log10 of the molar value. Values after ≈ are worked out from the molar mass of the structure shown. Where two headings read alike, the source gives them in different places.

In series [1] the test system is K. pneumoniae NB29017 co-cultured with T. pyriformis. In words: T. pyriformis/K. pneumoniae. Format: cell-based, Klebsiella pneumoniae.
For series [2], the system named is K. pneumoniae NB29017. The series can be described thus: Qualitative inhibition of mucoid appearance of colonies on solid LB agar. Type of series: cell-based, Klebsiella pneumoniae. The settings on record: 4 fully mucoid, 0 nonmucoid, by eye. The procedure, abridged:
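Test compound dissolved in DMSO (12.8 mg/mL stock) and mixed into melted LB agar at 0–16 μg/mL final, then set in six-well plates. Mucoid wild-type NB29017 streaked for single colonies in each well. Plates incubated 18 h at 37 °C, then 2 h at 4 °C. Mucoid appearance scored by eye from 0 (none) to 4 (normal hypermucoid).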

Series [3] has as its system K. pneumoniae NB29017. In words: Electron microscopy of cell surface material. Format: cell-based, Klebsiella pneumoniae. Conditions: grown in SM medium with 32 μg/mL compound. Put shortly:
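K. pneumoniae NB29017 grown overnight with shaking at 37 °C in 10 mL SM medium, with or without test compound at 32 μg/mL. Diluted 1:50 into the same medium and grown to OD600 of about 2. Cells pelleted at 3000g and washed in Na-cacodylate pH 7.2. Fixed 2 h at 4 °C (2.5% glutaraldehyde, 1% tannic acid, 0.1 M Na-cacodylate, pH 7.2). Pelleted, taken up in cacodylate buffer and examined by electron microscopy.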

The test system of series [4] is K. pneumoniae wbbM mutant (NB29018) co-cultured with T. pyriformis. The series can be described thus: Tp/Kp co-culture assay with cell surface-defective wbbM mutant. Type of series: cell-based, Klebsiella pneumoniae. The settings on record: Tp threshold 4625–18,500 Tp/mL.
The test system of a further series is P. aeruginosa. The settings on record: against P. aeruginosa; cited from earlier work.
Series [5] in a line: Compound stability, LC-MS of freshly dissolved powder. Format: physicochemical. Conditions: impure by LC–MS from freshly dissolved powder.
The subject of the next series is Staphylococcus aureus. The series can be described thus: Antibacterial MIC, Gram-positive control. Conditions: read-out: MIC Sa. Type of series: cell-based.
A short description of series [6]: Cytotoxicity in K562 cells. Type of series: cell-based. Conditions: human.
The next series is described as follows: Red blood cell hemolysis. Format: cell-based, sheep. The settings on record: sheep, erythrocytes from defibrinated sheep blood, pH 7.5.
Series [7] relates to erythrocytes from defibrinated sheep blood. In words: Red blood cell hemolysis. Format: cell-based. The settings on record: Table 1; concentration causing 50% hemolysis.
Another series concerns the target T1, P. aeruginosa LpxC (Pseudomonas aeruginosa, UniProt P47205).
T1 sequence (P47205 1-303): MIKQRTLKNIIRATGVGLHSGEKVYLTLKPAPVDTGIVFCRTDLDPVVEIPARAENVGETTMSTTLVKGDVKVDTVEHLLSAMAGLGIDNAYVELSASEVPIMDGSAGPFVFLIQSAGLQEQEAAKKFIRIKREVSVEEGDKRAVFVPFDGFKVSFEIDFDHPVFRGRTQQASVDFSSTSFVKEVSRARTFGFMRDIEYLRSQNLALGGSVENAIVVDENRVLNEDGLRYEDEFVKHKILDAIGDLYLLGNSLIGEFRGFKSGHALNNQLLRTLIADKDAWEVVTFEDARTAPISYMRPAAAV
In words: Inhibition of purified LpxC enzyme. Type of series: biochemical.

In series [8] the test system is K. pneumoniae NB29017. In words: Kp-only counterscreen for direct antibacterial activity. Type of series: cell-based. Conditions: Klebsiella pneumoniae, NB29017, read-out: IC50 for Kp only, hit from the HTS.
A further series concerns K. pneumoniae (Kp). The series can be described thus: Antibacterial MIC, broth. The settings on record: Klebsiella pneumoniae, read-out: MIC, broth-based. Type of series: cell-based.
The subject of series [9] is K. pneumoniae NB29017. In words: Agar MIC. Format: cell-based. Conditions: Klebsiella pneumoniae, NB29017, read-out: agar MIC.
[10] abbreviates: read-out: Tp/Kp IC50, Table 2; expressed as μg/mL for comparison to agar values.
Where [11] appears, read: read-out: IC50 Tp/Kp, Table 1; freshly dissolved powder, top concentration 20 μM.
The mark [12] stands for this setting: read-out: Tp/Kp IC50, archived powder, side by side on the same assay plate, Tp set at 25000.
Setting [13] is: read-out: Tp/Kp IC50, resynthesis batch, side by side on the same assay plate, Tp set at 25000.

Consider `C=CCSc1nnc(C)c(O)n1` [D1, C=CCSc1nnc(C)c(O)n1, reference compound], for which the pIC50 was 5.64 in [1] (read-out: Tp/Kp IC50, D1 control on the same plate, Tp set at 25000); 5.56 in series [1] (read-out: Tp/Kp IC50, D1 control on the same plate; Tp set at 25000); 5.70 in series [1] (read-out: median IC50 for D1 across 28 hit confirmation runs, standard deviation of 0.3). For the same compound, the IC50 in [1] (setting [10]) is 0.54 µg/mL. In addition, the “qualitative score on solid medium” value in the series on K. pneumoniae NB29017 [2] (2 μg/mL compound in agar) is 4; with K. pneumoniae NB29017 [2] (4 μg/mL compound in agar), 3; in the series on K. pneumoniae NB29017 [2] (8 μg/mL compound in agar) it was “slight”; with K. pneumoniae NB29017 [2] (16 μg/mL compound in agar) it was 1. Further, the “surface polysaccharide material by electron microscopy” value in the series on K. pneumoniae NB29017 [3] is given as “largely devoid of this”. The “activity in the Tp/Kp wbbM assay” value in series [4] is “largely retained”. The “efficacy in an animal model of infection” value in the series on P. aeruginosa is given as “efficacy”.

For the compound `CCOC(=O)/C(=N\NC(N)=S)c1cccs1` [compound 25, CCOC(=O)/C(=N\NC(N)=S)/C1=CC=CS1], in [5], the stability result is recorded as “unstable”.

As to `COc1ccc(-c2csc(NC(=O)c3ccc(C(=O)Nc4nc(-c5ccc(OC)c(OC)c5)cs4)s3)n2)cc1OC` [compound 62, COc1ccc(cc1OC)C5=CSC(NC(=O)C2=CC=C(S2)C(=O)NC3=NC(=CS3)c4cc(OC)c(cc4)OC)=N5], the pIC50 in series [1] (setting [11]) is 9.00; in series [1] (setting [12]) it was 8.77; in [1] (setting [13]), 9.17; in [6], less than 3.68. In addition, in [1] (setting [10]), the IC50 worked out at 0.001 µg/mL. In the series on Staphylococcus aureus, the minimal inhibitory concentration (MIC) is more than 32 µg/mL. In the series “Red blood cell hemolysis”, this compound yielded a hemolysis at 1 h of 11.7%. Further, the “qualitative score on solid medium” value came out at 2 with K. pneumoniae NB29017 [2] (1 μg/mL compound in agar); 0 with K. pneumoniae NB29017 [2] (2 μg/mL compound in agar); 0 with K. pneumoniae NB29017 [2] (4 μg/mL compound in agar); 0 in the series on K. pneumoniae NB29017 [2] (8 μg/mL compound in agar); 0 in the series on K. pneumoniae NB29017 [2] (16 μg/mL compound in agar). Further, the “surface polysaccharide material by electron microscopy” value in the series on K. pneumoniae NB29017 [3] is “devoid of any surface material”. Also, in series [4], the “activity in the Tp/Kp wbbM assay” value is reported as “retained potency”.

For `COc1ccc2nc(NC(=O)c3cc(=O)c4ccccc4o3)sc2c1` [compound 63, COc4ccc3N=C(NC(=O)C2=CC(=O)c1ccccc1O2)Sc3c4], the pIC50 in [1] (setting [11]) is 6.96; in series [6], 4.46. Moreover, the IC50 in series [1] (setting [10]) was found to be 0.04 µg/mL. In addition, the MIC with Staphylococcus aureus was more than 128 µg/mL. The compound also came in with a hemolysis at 1 h in “Red blood cell hemolysis” of 8.3%. Also, the “RBC hemolysis (HC50)” value in [7] is 64 µM. Also, the “qualitative score on solid medium” value in the series with K. pneumoniae NB29017 [2] (1 μg/mL compound in agar) was found to be 1; in the series with K. pneumoniae NB29017 [2] (2 μg/mL compound in agar) it was 0; in the series with K. pneumoniae NB29017 [2] (4 μg/mL compound in agar), 0; in the series on K. pneumoniae NB29017 [2] (8 μg/mL compound in agar) it was 0; in the series on K. pneumoniae NB29017 [2] (16 μg/mL compound in agar), 0.

Consider `CCOC(=O)c1ccc2nc(NC(=O)c3cccs3)sc2c1` [compound 64, CCOC(=O)c3ccc2N=C(NC(=O)C1=CC=CS1)Sc2c3], for which the pIC50 is 6.92 in series [1] (setting [11]), 6.44 in [1] (setting [12]), 6.73 in series [1] (setting [13]) and less than 3.41 in series [6]. The IC50 in [1] (setting [10]) was 0.04 µg/mL. In the series on Staphylococcus aureus, the minimal inhibitory concentration (MIC) was more than 128 µg/mL. This compound also had a hemolysis at 1 h in “Red blood cell hemolysis” of 14.9%. For the same compound, the “qualitative score on solid medium” value in the series on K. pneumoniae NB29017 [2] (1 μg/mL compound in agar), in the series on K. pneumoniae NB29017 [2] (2 μg/mL compound in agar), in the series with K. pneumoniae NB29017 [2] (4 μg/mL compound in agar), in the series with K. pneumoniae NB29017 [2] (8 μg/mL compound in agar) and in the series on K. pneumoniae NB29017 [2] (16 μg/mL compound in agar) was 0 each time. Moreover, in series [4], the “activity in the Tp/Kp wbbM assay” value was “retained potency”.

With `CC(C)(N)C(NC(=O)c1ccc(OCC#CC2CC2)cc1)C(=O)NO` (stereo not shown) [compound 180, CC(C)(N)C(NC(=O)c1ccc(cc1)OCC#CC2CC2)C(=O)NO], the pIC50 in [1] (setting [11]) is 5.94; in series [6] it was 4.16; on P. aeruginosa LpxC, 7.40. Also, the minimal inhibitory concentration (MIC) with Staphylococcus aureus was more than 128 µg/mL.

As to `O=CN(O)CCCP(=O)(O)O` [fosmidomycin], the pIC50 was more than 7.11 in [1] (read-out: IC50 for Tp/Kp, hit from the HTS) and less than 4.70 in the series on K. pneumoniae NB29017 [8]. The values for the MIC with K. pneumoniae (Kp) and with K. pneumoniae NB29017 [9] were more than 128 µg/mL and 0.5 µg/mL (≈ 2.73 µM), respectively.
